Measured values reported in ChEMBL document CHEMBL4422620, “Synthesis of novel morpholine, thiomorpholine and N-substituted piperazine coupled 2-(thiophen-2-yl)dihydroquinolines as potent inhibitors of Mycobacterium tuberculosis” (Eur J Med Chem, 2019).
≈ marks a conversion by molar mass, not a printed value.

Key:
[1] = system: Mycobacterium tuberculosis; experiment: Antitubercular activity against Mycobacterium tuberculosis H37Rv after 7 days by Alamar blue assay; type: functional; settings: 168 h
Procedure, shortened: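 M. tuberculosis H37Rv inoculum from fresh LJ medium resuspended in 7H9-S (7H9 broth, 0.1% casitone, 0.5% glycerol, OADC), adjusted to McFarland No. 1, diluted 1:20. Serial two-fold drug dilutions in 7H9-S, with growth and sterile controls. Incubated at 37°C in normal atmosphere for 7 days, then Alamar blue added and plates re-incubated overnight. MIC was the lowest concentration fully inhibiting growth.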

[2] = Cytotoxicity against human HEK293T cells assessed as inhibition of cell growth at 50 ug/ml after 72 hrs by MTT assay relative to control; type: cell-based, HEK-293T; settings: read-out: GI
Procedure, shortened: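 HEK-293T cells exposed to compounds at 50 μg/mL for 72 h. Viability was read as cellular conversion of MTT to formazan and expressed as percentage inhibition.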

| SMILES | MIC [1] [µg/mL] | inhibition at 72 h, 50 ug/ml [2] [%] |
| --- | --- | --- |
| ClC1=C(CN2CCN(CC3OCCO3)CC2)CCc2nc(-c3cccs3)ccc21 | 12.5 (≈ 28.9 µM) |  |
| CC(C)(C)OC(=O)N1CCN(CC2=C(Cl)c3ccc(-c4cccs4)nc3CC2)CC1 | 25 (≈ 56.1 µM) |  |
| COc1ccccc1N1CCN(CC2=C(Cl)c3ccc(-c4cccs4)nc3CC2)CC1 | 6.25 (≈ 13.8 µM) | 36.7 |
| ClC1=C(CN2CCN(c3ccc(Cl)cc3)CC2)CCc2nc(-c3cccs3)ccc21 | 25 (≈ 54.8 µM) |  |
| Fc1ccccc1N1CCN(CC2=C(Cl)c3ccc(-c4cccs4)nc3CC2)CC1 | 6.25 (≈ 14.2 µM) | 32.6 |
| ClC1=C(CN2CCN(Cc3ccc(Cl)cc3)CC2)CCc2nc(-c3cccs3)ccc21 | 12.5 (≈ 26.6 µM) |  |
| FC(F)(F)c1ccc(N2CCN(CC3=C(Cl)c4ccc(-c5cccs5)nc4CC3)CC2)cc1 | 25 (≈ 51 µM) |  |
| CC(=O)c1ccc(N2CCN(CC3=C(Cl)c4ccc(-c5cccs5)nc4CC3)CC2)cc1 | 25 (≈ 53.9 µM) |  |
| ClC1=C(CN2CCN(Cc3ccccc3)CC2)CCc2nc(-c3cccs3)ccc21 | 1.56 (≈ 3.58 µM) | 19.9 |
| ClC1=C(CN2CCSCC2)CCc2nc(-c3cccs3)ccc21 | 25 (≈ 68.9 µM) |  |
| ClC1=C(CN2CCN(c3ccccc3)CC2)CCc2nc(-c3cccs3)ccc21 | 25 (≈ 59.2 µM) |  |
| ClC1=C(CN2CCN(c3ccccn3)CC2)CCc2nc(-c3cccs3)ccc21 | 1.56 (≈ 3.69 µM) | 20.1 |
| ClC1=C(CN2CCN(Cc3ccc4c(c3)OCO4)CC2)CCc2nc(-c3cccs3)ccc21 | 25 (≈ 52.1 µM) |  |
| O=C(C1CC1)N1CCN(CC2=C(Cl)c3ccc(-c4cccs4)nc3CC2)CC1 | 3.12 (≈ 7.55 µM) | 28.9 |
| ClC1=C(CN2CCOCC2)CCc2nc(-c3cccs3)ccc21 | 6.25 (≈ 18 µM) | 34 |
| Cc1ccccc1N1CCN(CC2=C(Cl)c3ccc(-c4cccs4)nc3CC2)CC1 | 25 (≈ 57.3 µM) |  |
| O=C(O)c1cn(C2CC2)c2cc(N3CCNCC3)c(F)cc2c1=O [CIPROFLOXACIN] | 1.56 (≈ 4.71 µM) |  |
| CC[C@@H](CO)NCCN[C@@H](CC)CO [ETHAMBUTOL] | 3.13 (≈ 15.3 µM) |  |
| NNC(=O)c1ccncc1 [ISONIAZID] | 0.1 (≈ 0.729 µM) |  |
| CO[C@H]1/C=C/O[C@@]2(C)Oc3c(C)c(O)c4c(O)c(c(/C=N/N5CCN(C)CC5)c(O)c4c3C2=O)NC(=O)/C(C)=C\C=C\[C@H](C)[C@H](O)[C@@H](C)[C@@H](O)[C@@H](C)[C@H](OC(C)=O)[C@@H]1C [RIFAMPIN] | 0.2 (≈ 0.243 µM) |  |
